From ChEMBL document CHEMBL1629599, “A small-molecule screen identifies the antipsychotic drug pimozide as an inhibitor of Listeria monocytogenes infection” (2009) come the findings set out here.

As usually defined, the inhibition is the share of the control response that was lost under treatment.

The subject of experiment [1] is Listeria monocytogenes. Kind of experiment: Antimicrobial activity against Listeria monocytogenes DH-L1252 infected in murine bone marrow macrophages assessed as decrease in GFP reporter gene expression at 18.1 uM after 15 hrs. It counts as functional, organism-based. An outline of the steps: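 Primary BALB/c bone marrow macrophages (differentiated 6 days with L929 supernatant) are treated with 18.1 µM compound or DMSO, then infected with GFP-expressing 10403S (DH-L1252) at MOI 1:2. Extracellular bacteria are killed with 5 µg/ml gentamicin after 1 h. At 15 h post-infection, cells are fixed with paraformaldehyde and Hoechst-stained, and GFP is imaged by automated microscopy. Three independent infections in duplicate.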
A general note: In a reporter assay the amount or activity of a reporter protein is the signal.

For experiment [2], the system named is Listeria monocytogenes. Kind of experiment: Antimicrobial activity against Listeria monocytogenes DH-L1252 infected in murine bone marrow macrophages assessed as decrease in growth rate at 18.1 uM after 6 hrs. Type of experiment: functional, organism-based.
Experiment [3] concerns Listeria monocytogenes. Kind of experiment: Antimicrobial activity against Listeria monocytogenes DH-L1252 infected in murine bone marrow macrophages assessed as log reduction in intracellular bacterial count upto 10 hrs. Type of experiment: functional. An outline of the steps:
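BALB/c bone-marrow macrophages were seeded at 4 × 10^5/well 24 h ahead and pretreated 2 h with 18.1 µM drug or DMSO. They were infected at MOI 1:2 in antibiotic-free medium with washed Listeria grown 14–16 h in BHI at 30°C without shaking, with drug present throughout. At 1 h, 5 µg/ml gentamicin was added. At each time point cells were lysed in 0.1% Triton X-100 and CFU counted on LB agar, in triplicate.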

Experiment [4] relates to Listeria monocytogenes. Kind of experiment: Antimicrobial activity against Listeria monocytogenes DH-L1252 infected in murine bone marrow macrophages assessed as intracellular bacterial replication upto 10 hrs. Type of experiment: functional, organism-based. An outline of the steps:
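BALB/c bone marrow macrophages (4 × 10^5/well) are pretreated 2 h with 18.1 µM compound or DMSO, then infected with washed wild-type 10403S at MOI 1:2 in the presence of compound. At 1 h, medium with 5 µg/ml gentamicin plus compound is added. At set times, cells are lysed in 0.1% Triton X-100 and lysates plated on LB agar for CFU. Triplicates.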

Experiment [5] relates to Listeria monocytogenes. Kind of experiment: Inhibition of internalization of Listeria monocytogenes 10403S into murine bone marrow macrophages pretreated at 2.5 to 20 uM for 2 hrs. Type of experiment: functional. An outline of the steps:
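Bone marrow macrophages are pretreated 2 h with twofold compound dilutions, then infected with wild-type 10403S at MOI 10:1. Extracellular bacteria are killed with 50 µg/ml gentamicin at 30 min. At 90 min, cells are lysed and intracellular CFU enumerated. Three experiments in triplicate, fitted by linear regression.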

Experiment [6] concerns Listeria monocytogenes. Briefly: Inhibition of internalization of Listeria monocytogenes 10403S into murine J774 cells pretreated at 18.1 uM for 2 hrs. Type of experiment: functional. An outline of the steps: (§1)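 J774 or RAW 264.7 cells (4 × 10^5/well) are pretreated 2 h with 18.1 µM compound or DMSO, then infected with washed wild-type 10403S at MOI 10:1 with compound. At 30 min, medium with 50 µg/ml gentamicin plus compound is added. At 90 min, cells are lysed in 0.1% Triton X-100 and intracellular CFU plated on LB agar. Triplicates.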

Experiment [7] concerns Listeria monocytogenes. Briefly: Inhibition of internalization of Listeria monocytogenes 10403S into murine Raw 264.7 cells pretreated at 18.1 uM for 2 hrs. It counts as functional. To be noted: RAW264.7. An outline of the steps: as §1
For experiment [8], the system named is Bacillus subtilis. Briefly: Inhibition of internalization of Bacillus subtilis into murine murine bone marrow macrophages pretreated at 18.1 uM for 2 hrs. It counts as functional. An outline of the steps:
(§2)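 Gentamicin protection assay: bone marrow macrophages (4 × 10^5/well) pretreated 2 h with 18.1 µM compound or DMSO, then infected with B. subtilis 3610 (MOI 1.5:1), Salmonella Typhimurium IR715 (MOI 20:1) or E. coli K12 MM294 (MOI 20:1), all grown in LB at 37°C. After 30 min, 50 µg/ml gentamicin plus compound added; lysed at 90 min; CFU on LB agar; triplicates.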

For experiment [9], the system named is Salmonella typhimurium. Kind of experiment: Inhibition of internalization of Salmonella enterica serovar Typhimurium into murine murine bone marrow macrophages pretreated at 18.1 uM for 2 hrs. It counts as functional, Salmonella enterica subsp. enterica serovar Typhimurium. An outline of the steps:
as §2

Experiment [10] deals with Escherichia coli. Briefly: Inhibition of internalization of Escherichia coli K-12 into murine murine bone marrow macrophages pretreated at 18.1 uM for 2 hrs. Type of experiment: functional. An outline of the steps:
as §2

Experiment [11] relates to Listeria monocytogenes. Kind of experiment: Inhibition of internalization of Listeria monocytogenes DH-L1252 into murine bone marrow macrophages assessed as reduction in vacuolar escape of bacteria using phalloidin staining. Type of experiment: functional. An outline of the steps:
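Bone marrow macrophages on coverslips are treated 2 h with 18.1 µM compound or DMSO, then infected 30 min at MOI 10:1 with GFP 10403S grown to OD600 ~0.5 at 37°C. Gentamicin (50 µg/ml) plus compound is added. At 90 min, cells are fixed and stained with Texas Red-phalloidin and Hoechst. At least 100 bacteria per coverslip are scored as percent F-actin-associated.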

The test system of experiment [12] is Listeria monocytogenes. Kind of experiment: Antimicrobial activity against Listeria monocytogenes 10403S infected in L2 cells assessed as intracellular bacterial replication. Type of experiment: functional, cell-based. An outline of the steps:
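L2 fibroblasts (2 × 10^5/well, seeded 24 h before) are pretreated 2 h with 18.1 µM compound or DMSO. They are then infected with washed wild-type 10403S grown 14–16 h at 30°C in BHI, in antibiotic-free medium with compound. At 1 h, medium with 50 µg/ml gentamicin plus compound is added. At set times, cells are lysed in 0.1% Triton X-100 and lysates plated on LB agar for CFU. Triplicates.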

In experiment [13] the test system is Listeria monocytogenes. Kind of experiment: Antimicrobial activity against Listeria monocytogenes 10403S infected in L2 cells assessed as decrease in number of plaque formation at 18.1 uM after 1 hr. Type of experiment: functional, cell-based.
For experiment [14], the system named is Listeria monocytogenes. Briefly: Antimicrobial activity against Listeria monocytogenes 10403S infected in L2 cells assessed as decrease in plaque size at 18.1 uM after 1 hr. It counts as functional. Particulars: L2, 1 h. An outline of the steps: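 Wild-type L. monocytogenes grown 14–16 h, PBS-washed, infects L2 fibroblast monolayers (2 × 10^6 cells/well, seeded 24 h before) at MOI 1:5 after 2 h compound or DMSO pretreatment. At 1 h, wash and add agarose overlay with 30 µg/ml gentamicin plus 18.1 µM compound. Neutral red overlay added at 72 h. Plates scanned at 96 h; diameters of 10 plaques per well expressed as percent of DMSO; three independent experiments.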

The test system of experiment [15] is Listeria monocytogenes. Briefly: Inhibition of Listeria monocytogenes 10403S entry into murine bone marrow macrophages at 18.1 uM after 30 mins in calcium-free medium. To be noted: 0.5 h. Type of experiment: functional. An outline of the steps: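 Bone marrow macrophages are preincubated 30 min in calcium-free buffer (NaCl, KCl, MgCl2, 0.1 mM EGTA, glucose, HEPES, pH 7.35) with 18.1 µM compound or DMSO. They are then infected with wild-type 10403S for 15 min. Calcium-free medium with 50 µg/ml gentamicin plus compound is added. At 45 min, cells are lysed and intracellular CFU plated on LB agar. Triplicates.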

The source made the active and inactive calls. The rule behind the calls is not given here.

As for `O=c1[nH]c2ccccc2n1C1CCN(CCCC(c2ccc(F)cc2)c2ccc(F)cc2)CC1` [PIMOZIDE], the result in [1] was Active. Moreover, the result in [2], in experiment [4] and in experiment [12] was inactive. In experiment [3], the FC worked out at 1. For the same compound, the inhibition entry in experiment [5] was “Dose-dependent effect”. For the same compound, the inhibition at 18.1 µM in experiment [6] amounted to 75%; in experiment [7], 95%; in experiment [8], 73%; in experiment [9], 64%; in [10], 60%; in experiment [14], 47.1%. In [15], the inhibition at 18.1 µM was found to be 95%. In [11], the “inhibition (INH)” value is listed as 26.3%. For the same compound, the inhibition entry in experiment [13] was “Active”.
